Compound activity as filed in PubChem.
STAT3 act = activators of IL-6 induced STAT3 signaling; activation (% of control), % at 5.6 µM; 0.91% of 190,000 active; U3A cells, IL-6 STAT3-luciferase reporter, luminescence; 100% = signal with IL-6 EC80 alone; AID 871;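 active means activation above the screen-wide mean of compound activation plus 3 SD, cut at about 130% in these data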
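Detection: reporter luminescence signal / Assay system: STAT1-lacking human U3A cells, STAT3 luciferase reporter / Incubation: compound pre-incubation 1 h before IL-6, then 6 h stimulation at 37 °C / Control set: IL-6-only high control / Read-out: % activation relative to IL-6 control / Probe or stimulus: Interleukin-6, 33 ng/mL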
FXIIa inh 1536 = factor XIIa (human) inhibition. P00748. purified FXIIa, Boc-QGR-AMC fluorogenic substrate, 2 h. inhibition, % at 5 µM. 0.3% of 220,000 active. AID 800; in the data active means inhibition above about 40%
FXIa inh 1536 = factor XIa (human) inhibition; P03951; purified FXIa, Boc-Glu-Ala-Arg-AMC fluorogenic substrate; inhibition, % at 5 µM; 0.14% of 220,000 active; AID 798;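 active means inhibition of at least 40%; inactive means inhibition below 40%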;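 further: fluorescence of freed AMC excited at 355 nm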
KLK5 inh = blocks human kallikrein 5 protease activity | Q9Y337 | recombinant hK5, fluorogenic AMC substrate cleavage | inhibition, % at 5 µM | 0.59% of 210,000 active | AID 873;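 active means inhibition of 40% or more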
AHR act = human AHR activation. 2.5% of 320,000 active. activation, % at 5 µM. AHR-responsive luciferase reporter cells, luminescence; in the data active means activation above about 47%
Target sequence (P35869 whole entry, looked up): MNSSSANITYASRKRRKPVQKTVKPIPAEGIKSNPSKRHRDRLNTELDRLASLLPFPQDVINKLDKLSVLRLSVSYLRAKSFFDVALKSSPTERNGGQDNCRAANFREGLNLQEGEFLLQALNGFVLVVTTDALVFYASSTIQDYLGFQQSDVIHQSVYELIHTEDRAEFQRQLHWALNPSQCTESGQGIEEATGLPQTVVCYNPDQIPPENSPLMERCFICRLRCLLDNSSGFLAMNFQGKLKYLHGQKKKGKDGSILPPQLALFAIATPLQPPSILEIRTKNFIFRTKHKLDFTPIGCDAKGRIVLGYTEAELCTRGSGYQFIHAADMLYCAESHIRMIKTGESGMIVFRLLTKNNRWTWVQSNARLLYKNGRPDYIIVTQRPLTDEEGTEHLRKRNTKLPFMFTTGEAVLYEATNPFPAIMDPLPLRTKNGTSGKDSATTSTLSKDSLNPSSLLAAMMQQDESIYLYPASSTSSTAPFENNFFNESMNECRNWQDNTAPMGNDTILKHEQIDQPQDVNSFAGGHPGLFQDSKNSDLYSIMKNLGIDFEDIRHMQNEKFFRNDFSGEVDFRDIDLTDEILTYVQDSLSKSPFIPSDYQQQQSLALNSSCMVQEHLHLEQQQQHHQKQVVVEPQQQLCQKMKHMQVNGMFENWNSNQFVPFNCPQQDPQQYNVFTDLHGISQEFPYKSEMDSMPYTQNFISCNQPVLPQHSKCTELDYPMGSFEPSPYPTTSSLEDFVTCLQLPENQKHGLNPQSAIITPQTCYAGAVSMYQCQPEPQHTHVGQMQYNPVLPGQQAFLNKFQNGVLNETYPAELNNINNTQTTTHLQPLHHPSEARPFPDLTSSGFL
Thrombin inh = thrombin (human) inhibition; P00734; alpha-thrombin, Boc-VPR-AMC fluorogenic substrate cleavage; inhibition, % at 5 µM; 0.26% of 220,000 active; AID 1046;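 active means inhibition at or above 40%; inactive means inhibition below 40%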
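signal = AMC fluorescence, 355/460 nm | material = human alpha-thrombin enzyme | control set = enzyme without compound as high, wells lacking enzyme as low | times = reaction at room temperature | read-out basis = percent inhibition scaled between no-compound controls and no-enzyme blanks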
Each line names hits and unclear results; the compound was inactive in the other large screens. In the library only some 3.5% were active in any assay of this set; here they are far more common.

COc1cc(OC)cc(-c2sc3ccc(OC)cc3c2C#CCO)c1	AHR act 49 (no result: STAT3 act, FXIIa inh 1536, FXIa inh 1536, KLK5 inh, Thrombin inh)
COc1ccc(CNC(=O)CN(C(=O)CCC(=O)Nc2nccs2)c2cccc(C)c2)cc1	none (no result: STAT3 act, FXIIa inh 1536, FXIa inh 1536, KLK5 inh, Thrombin inh)
O=C1CC(c2ccc(S(=O)(=O)NCc3ccncc3)cc2)CN1 (stereo unspecified)	AHR act 78
CC1CCc2sc(C(=O)N3CCN(c4ncccn4)CC3)cc2C1 (stereo unspecified)	none (no result: STAT3 act, FXIIa inh 1536, FXIa inh 1536, KLK5 inh, Thrombin inh)
CCN(CC)S(=O)(=O)c1ccc(C(=O)Nc2cc3oc4ccccc4c3cc2OC)cc1	AHR act 51
CCOC(=O)c1cc2sccc2n1CC(=O)N1c2ccccc2CC1C (stereo unspecified)	FXIIa inh 1536 48
O=C(CCS(=O)(=O)c1ccccc1)Nc1nc2c(s1)COc1ccccc1-2	AHR act 63
Cc1ccc(CNC(=O)C2CCCN(c3cnccn3)C2)cc1 (stereo unspecified)	AHR act 58 (no result: STAT3 act, FXIIa inh 1536, FXIa inh 1536, KLK5 inh, Thrombin inh)
CCOc1ccc(NC(=O)CSc2nc3c([nH]c4ccccc43)c(=O)n2C)cc1	STAT3 act 134
N#CC1=C(N)NC(SCc2ccccc2)=C(C#N)C12CCCC2	KLK5 inh 45
COc1ccc(Cl)cc1NC(=O)C/C(C)=N/NC(=O)CC#N	AHR act 71.9
Cc1ccc(NC2=NC3(CCCCC3)N=C(N)N2)c(C)c1	FXIa inh 1536 45
O=C(NCCSc1ccccc1)c1ccccc1	KLK5 inh 89
C#CCOCCOCCOCCNc1nc(N2CCN(C(=O)[C@H](CCC(=O)O)n3cc(C(N)CO)nn3)CC2)nc(N2CCN(C(=O)[C@H](CCC(=O)O)n3cc(C(N)CC(C)C)nn3)CC2)n1 (stereo partly specified)	none (no result: STAT3 act, AHR act)
Cc1cc2c3nonc3ccc2n1-c1ccccc1	none
Clc1cccc(Cl)c1Cn1cnc2c(NCc3ccco3)ncnc21	KLK5 inh 61
O=C(Cc1ccccn1)c1ccc(Cl)cc1	none (no result: STAT3 act, FXIIa inh 1536, FXIa inh 1536, KLK5 inh, Thrombin inh)
COc1cc(NC(=O)c2cccs2)c(OC)cc1NC(=O)c1cccs1	AHR act 57.0 (no result: STAT3 act, FXIIa inh 1536, FXIa inh 1536, KLK5 inh, Thrombin inh)
Cc1nnc(-c2cccc(Br)c2)c2cn(-c3ccccc3)nc12	AHR act 48
COc1ccc(CCNC(=O)C2CCCN(C(=O)N(C)C)C2)c(OC)c1 (stereo unspecified)	none
Cc1ccc(Nc2nc(Nc3ccc(C)cc3)nc(SC3=NCCS3)n2)cc1	AHR act 59.6
Cc1ccsc1/C=N/n1c(-c2ccco2)n[nH]c1=S	none
COc1ccc(C(=O)N/C(=C/c2ccco2)C(=O)NC2CCS(=O)(=O)C2)cc1 (stereo unspecified)	none
Cc1nc(C/C(=N\Nc2ccccc2)c2ccc(O)cc2O)cs1	none
CCOC(=O)C1=Nc2ccccc2C1=[N+]=[N-]	AHR act 66
Cc1ccc(-c2cc(-c3ccccc3)nc(N/N=C/c3cccnc3)n2)cc1	AHR act 63 (no result: FXIIa inh 1536, FXIa inh 1536, KLK5 inh, Thrombin inh)
Cc1c(NC(=O)COC(=O)c2ccc(Br)o2)c(=O)n(-c2ccccc2)n1C	none
CCN(CC)C(=N)/C(C#N)=N/Nc1ccc(C)cc1	KLK5 inh 42.1, AHR act 75.3 (no result: STAT3 act)
COc1ccc(CCN2C(=O)CSC2=Nc2ccc(C(C)C)cc2)cc1OC	none (no result: STAT3 act)
CSCCC(NC(=O)COc1ccccc1)C(=O)N(C)Cc1ccc(Cl)cc1Cl (stereo unspecified)	none (no result: STAT3 act, FXIIa inh 1536, FXIa inh 1536, KLK5 inh, Thrombin inh)
COc1cccc(-c2nc3ccccc3s2)c1O	none
COc1ccc(NC(=O)c2[nH]c(C)c(C(C)=O)c2C)cc1S(=O)(=O)N1CCOCC1	none
CC(=O)Oc1ccccc1N(C(C)=O)S(=O)(=O)c1ccc2ccccc2c1	none
CC(C)=CCOc1c2ccoc2cc2oc(=O)ccc12	AHR act 51
CCc1ccc(OCC(=O)Nc2cccc3nsnc23)cc1	none
C(=N\Nc1nc2ccccc2s1)/c1ccccn1	none (no result: STAT3 act)
CC(C)Oc1cccc(C(=O)NC2=NCCS2)c1	none
COc1ccc(-n2cc3c(-c4cccc(Br)c4)nnc(C)c3n2)cc1	AHR act 61
O=C(O)Cc1sc(Nc2ccc(Cl)cc2)nc1-c1cccs1	none (no result: AHR act)
COc1ccc(N2CCN(S(=O)(=O)c3ccc(C(=O)NC4CCCC4)cc3)CC2)cc1	FXIIa inh 1536 47
CC1(C)NC(=O)N(CC(=O)OCC(=O)Nc2cc(S(=O)(=O)N3CCCCCC3)ccc2Cl)C1=O	none
CCCC(=O)Nc1cc(C)c2c(=O)oc3ccccc3c2n1	AHR act 52.6 (no result: STAT3 act)
CCCNCc1cc(Br)ccc1OCC(=O)NCCc1ccccc1	none
S=C(NCCCN1CCOCC1)Nc1ccc(Cl)cc1	none
COc1ccc(/C=C2\CCCC3C2=NN(C(=O)c2ccco2)C3c2ccc(OC)c(OC)c2)cc1OC (stereo unspecified)	none
CCN(CC)c1ccc(/C=N/NS(=O)(=O)c2cccc([N+](=O)[O-])c2)cc1	FXIIa inh 1536 52.1
CCCC(=O)Nc1ccc(C#Cc2ccccc2)cc1	STAT3 act 146
COC(=O)c1ccc(CSc2nnc(C)n2N)o1	none
CC(=O)Nc1ccc(-n2cc(-c3ccccc3)[nH]c2=S)cc1	none
O=C(NC1CCCCCC1)C1CC(=O)N(Cc2ccccc2)C1 (stereo unspecified)	none
C/C(=N/NC(=O)c1cnccn1)c1ccncc1	none
NS(=O)(=O)c1ccc(NC(=S)N2CCc3ccccc32)cc1	none (no result: STAT3 act, FXIIa inh 1536, FXIa inh 1536, KLK5 inh, Thrombin inh)
CCc1nnc(N/N=C/c2ccccc2Cl)n1N	AHR act 53
CCn1c(-c2ccc(N)cc2)nc2ccccc21	none
O=C(N/C(=C/c1ccc(Cl)cc1)c1nc2ccccc2[nH]1)c1ccco1	AHR act 70
C=C(C)C1CC=C(C)/C(=N\NC(=S)Nc2ccc(C)cc2)C1 (stereo unspecified)	AHR act 48
COc1ccc(CNC(=O)COC(=O)c2ccc(OCC3CCCO3)cc2)cc1 (stereo unspecified)	none (no result: STAT3 act, FXIIa inh 1536, FXIa inh 1536, KLK5 inh, Thrombin inh)
CC(=O)CSc1nsc(SCC(C)=O)c1C#N	none
C=CCn1c(N)cc(=O)nc1SC(C)C(=O)Nc1ccc(C(=O)OCC)cc1 (stereo unspecified)	none (no result: STAT3 act, FXIIa inh 1536, FXIa inh 1536, KLK5 inh, Thrombin inh)
O=C(c1cccc(F)c1)N1CCN(Cc2c[nH]c3ccccc23)CC1	STAT3 act 168
Cc1ccc2nc(SCC(=O)NNC(=O)c3ccccc3)[nH]c2c1	AHR act 51.8
Cc1cc(NC(=O)c2cc3cccc([N+](=O)[O-])c3[nH]2)ccc1F	AHR act 64.8 (no result: STAT3 act)
COc1ccc(C(C(=O)NC(C)(C)C)N(CCc2ccccc2)C(=O)CCC(=O)Nc2cc(C)on2)cc1 (stereo unspecified)	none (no result: STAT3 act, FXIIa inh 1536, FXIa inh 1536, KLK5 inh, Thrombin inh)
COc1ccc(Cn2c(=O)[nH]c3cc(C(=O)N4CCN(c5ccccn5)CC4)ccc3c2=O)cc1	none
COc1ccc(C(=O)N/N=C\c2ccc(OC)c(COc3ccccc3Br)c2)c(OC)c1	AHR act 48.5 (no result: STAT3 act, FXIIa inh 1536, FXIa inh 1536, KLK5 inh, Thrombin inh)
